Measurements: ChEMBL document CHEMBL4602702, “Red-Emitting Dibenzodiazepinone Derivatives as Fluorescent Dualsteric Probes for the Muscarinic Acetylcholine M2 Receptor” (J Med Chem, 2020)
pIC50, pKd, pKi: −log10 of the molar value. The source made the active and inactive calls. The rule behind the calls is not given here.

Tests used:
[1] = target: T1, Muscarinic acetylcholine receptor M1 (Homo sapiens, UniProt P11229); test: Displacement of [3H]-NMS from human muscarinic M1 receptor stably expressed in CHO-K9 cells by radioligand competitive binding assay; type: cell-based
T1 sequence (P11229 whole entry): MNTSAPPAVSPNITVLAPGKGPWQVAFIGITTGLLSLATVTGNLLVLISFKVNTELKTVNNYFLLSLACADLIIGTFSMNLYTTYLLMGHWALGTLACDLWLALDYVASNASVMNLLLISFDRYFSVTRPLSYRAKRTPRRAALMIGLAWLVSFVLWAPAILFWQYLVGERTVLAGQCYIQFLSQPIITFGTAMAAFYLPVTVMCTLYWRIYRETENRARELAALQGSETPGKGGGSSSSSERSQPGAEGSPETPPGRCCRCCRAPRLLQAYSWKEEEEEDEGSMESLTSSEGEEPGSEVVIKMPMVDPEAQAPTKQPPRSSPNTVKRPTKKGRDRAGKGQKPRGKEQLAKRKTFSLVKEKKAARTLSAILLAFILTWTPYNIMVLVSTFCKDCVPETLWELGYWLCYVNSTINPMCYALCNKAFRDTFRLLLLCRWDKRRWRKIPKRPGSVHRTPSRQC
Procedure, shortened: (§1)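 Equilibrium competition binding at live CHO-hMxR cells with [3H]NMS at M1 0.2, M2 0.2, M3 0.2, M4 0.1, M5 0.3 nM. […] Four-parameter logistic fit converted to pKi; at least three experiments in triplicate (some two).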

[2] = target: T2, Muscarinic acetylcholine receptor M5 (Homo sapiens, UniProt P08912); test: Displacement of [3H]-NMS from human muscarinic M5 receptor stably expressed in CHO-K9 cells by radioligand competitive binding assay; type: cell-based; procedure, shortened: as §1
T2 sequence (P08912 whole entry): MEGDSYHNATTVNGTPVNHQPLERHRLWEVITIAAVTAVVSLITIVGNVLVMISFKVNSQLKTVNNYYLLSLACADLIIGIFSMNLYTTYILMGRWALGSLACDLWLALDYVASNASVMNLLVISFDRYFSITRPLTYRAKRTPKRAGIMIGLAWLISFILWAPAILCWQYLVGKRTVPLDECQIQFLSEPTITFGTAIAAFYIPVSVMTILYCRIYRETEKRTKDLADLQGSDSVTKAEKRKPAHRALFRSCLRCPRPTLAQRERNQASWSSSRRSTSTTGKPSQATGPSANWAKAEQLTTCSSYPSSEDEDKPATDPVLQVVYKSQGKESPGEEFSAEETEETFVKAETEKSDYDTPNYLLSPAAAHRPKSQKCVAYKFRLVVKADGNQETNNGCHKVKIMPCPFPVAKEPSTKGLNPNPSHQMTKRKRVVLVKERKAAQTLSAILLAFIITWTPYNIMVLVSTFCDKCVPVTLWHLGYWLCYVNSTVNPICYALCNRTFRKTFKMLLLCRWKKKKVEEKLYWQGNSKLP

[3] = target: T3, Muscarinic acetylcholine receptor M2 (Homo sapiens, UniProt P08172); test: Displacement of [3H]-NMS from human muscarinic M2 receptor stably expressed in CHO-K9 cells by radioligand competitive binding assay; type: cell-based; procedure, shortened: as §1
T3 sequence (P08172 whole entry): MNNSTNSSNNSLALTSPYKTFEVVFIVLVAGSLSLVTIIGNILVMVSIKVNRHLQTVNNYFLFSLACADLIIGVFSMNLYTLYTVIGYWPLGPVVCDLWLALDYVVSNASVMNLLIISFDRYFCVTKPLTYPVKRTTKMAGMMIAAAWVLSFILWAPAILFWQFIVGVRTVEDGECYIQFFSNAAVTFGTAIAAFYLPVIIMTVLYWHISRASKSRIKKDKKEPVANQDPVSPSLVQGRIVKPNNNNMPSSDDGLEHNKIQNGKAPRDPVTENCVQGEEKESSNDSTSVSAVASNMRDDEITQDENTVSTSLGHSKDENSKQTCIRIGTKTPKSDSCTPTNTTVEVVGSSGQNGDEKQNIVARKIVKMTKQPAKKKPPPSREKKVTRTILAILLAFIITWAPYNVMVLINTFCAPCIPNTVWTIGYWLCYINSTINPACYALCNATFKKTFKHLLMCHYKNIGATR

[4] = target: T4, Muscarinic acetylcholine receptor M4 (Homo sapiens, UniProt P08173); test: Displacement of [3H]-NMS from human muscarinic M4 receptor stably expressed in CHO-K9 cells by radioligand competitive binding assay; type: cell-based; procedure, shortened: as §1
T4 sequence (P08173 whole entry): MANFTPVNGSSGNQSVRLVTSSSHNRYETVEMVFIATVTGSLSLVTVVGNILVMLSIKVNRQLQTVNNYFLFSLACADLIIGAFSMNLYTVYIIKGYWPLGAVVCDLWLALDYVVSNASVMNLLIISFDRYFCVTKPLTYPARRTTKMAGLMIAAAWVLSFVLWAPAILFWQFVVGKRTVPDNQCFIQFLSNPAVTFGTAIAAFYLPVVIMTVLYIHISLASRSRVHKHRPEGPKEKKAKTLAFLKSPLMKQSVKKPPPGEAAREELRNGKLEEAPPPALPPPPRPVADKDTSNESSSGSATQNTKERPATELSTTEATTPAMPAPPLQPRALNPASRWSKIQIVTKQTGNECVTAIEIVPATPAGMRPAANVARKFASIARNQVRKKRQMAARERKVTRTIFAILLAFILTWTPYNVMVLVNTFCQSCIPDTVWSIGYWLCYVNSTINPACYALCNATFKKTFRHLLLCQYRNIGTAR

[5] = target: Muscarinic acetylcholine receptor M3 (Homo sapiens, UniProt P20309); test: Displacement of [3H]-NMS from human muscarinic M3 receptor stably expressed in CHO-K9 cells by radioligand competitive binding assay; type: cell-based; procedure, shortened: as §1
[6] = Chemical stability of compound in PBS buffer assessed as retention time at pH 7.4 and 22 degree C measured up to 48 hrs by RP-HPLC analysis; type: physicochemical; details: pH 7.4, 48 h
Procedure, shortened: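 Fluorescent ligand stability checked in PBS pH 7.4 over 48 h by RP-HPLC on a C18 column with an aqueous TFA/acetonitrile gradient, oven at 25 °C, detection at 220 nm.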

[7] = target: T3, Muscarinic acetylcholine receptor M2; test: Binding affinity to human muscarinic M2 receptor expressed in […] cells incubated in dark at 22 degree C for 2 hrs by FACSCalibur flow cytometric saturation binding study; type: cell-based; details: for pKd: read-out: Kd
[8] = target: T5, Muscarinic acetylcholine receptor M2 (Homo sapiens) (UniProt P08172); test: Binding affinity to human muscarinic M2 receptor expressed in […] cells assessed as unspecific binding at Kd incubated in dark at 22 degree C for 2 hrs in presence of atropine by FACSCalibur flow cytometric saturation binding study relative to control; type: cell-based
T5 sequence (whole entry): T3 sequence (P08172 whole entry)

[9] = target: T3, Muscarinic acetylcholine receptor M2; test: Binding affinity to human muscarinic M2 receptor expressed in CHO-K9 cells incubated in dark measured after 60 mins by Hoechst H33342 dye based confocal plate reader assay; type: cell-based
Procedure, shortened: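 Live CHO-hMxR cells (M1 or M2) incubated with fluorescent ligand at 22 °C in the dark for 1 h, washed, then imaged at once by high-content confocal plate reader.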

[10] = target: T3, Muscarinic acetylcholine receptor M2; test: Antagonist activity at human muscarinic M2 receptor expressed in HEK293 cells co-expressing HA-Galphaq/i5 assessed as inhibition of carbachol-induced IP1 accumulation at 22 degree C pre-incubated for 180 mins followed by carbachol addition and further incubated at 37 degree C for 90 mins by HTRF assay; type: functional, cell-based
Procedure, shortened: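 HEK-hM2-Gαqi5-HA cells (transient transfection) preincubated with antagonist at 22 °C for 180 min, then carbachol 0.3 μM (≈EC80) added and incubation continued at 37 °C for 90 min. Readout is inhibition of IP1 accumulation as pIC50, mean ± SEM of n independent experiments, each in duplicate.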

[11] = target: T3, Muscarinic acetylcholine receptor M2; test: Antagonist activity at human muscarinic M2 receptor expressed in HEK293 cells co-expressing HA-Galphaq/i5 assessed as inhibition of carbachol-induced IP1 accumulation at 37 degree C pre-incubated for 30 mins followed by carbachol addition and measured after 60 mins by HTRF assay; type: functional, cell-based
[12] = target: T5, Muscarinic acetylcholine receptor M2 (Homo sapiens); test: Agonist activity at human muscarinic M2 receptor expressed in HEK293 cells co-expressing HA-Galphaq/i5 assessed as induction of Galphaq/i5-mediated IP1 accumulation by HTRF assay; type: functional, cell-based
Procedure, shortened: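 HEK-293 cells transiently co-transfected with hM2R and hybrid Gαqi5-HA, run in agonist mode at 37 °C; IP1 accumulation measured. Carbachol control from 14 independent experiments in duplicate; test ligands from three or four independent experiments in duplicate.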

[13] = target: T4, Muscarinic acetylcholine receptor M4; test: Antagonist activity at human muscarinic M4 receptor expressed in HEK293 cells co-expressing HA-Galphaq/i5 assessed as inhibition of carbachol-induced IP1 accumulation at 22 degree C pre-incubated for 180 mins followed by carbachol addition and further incubated at 37 degree C for 90 mins by HTRF assay; type: functional, cell-based

Muscarinic acetylcholine receptor M3, sequence (P20309 whole entry): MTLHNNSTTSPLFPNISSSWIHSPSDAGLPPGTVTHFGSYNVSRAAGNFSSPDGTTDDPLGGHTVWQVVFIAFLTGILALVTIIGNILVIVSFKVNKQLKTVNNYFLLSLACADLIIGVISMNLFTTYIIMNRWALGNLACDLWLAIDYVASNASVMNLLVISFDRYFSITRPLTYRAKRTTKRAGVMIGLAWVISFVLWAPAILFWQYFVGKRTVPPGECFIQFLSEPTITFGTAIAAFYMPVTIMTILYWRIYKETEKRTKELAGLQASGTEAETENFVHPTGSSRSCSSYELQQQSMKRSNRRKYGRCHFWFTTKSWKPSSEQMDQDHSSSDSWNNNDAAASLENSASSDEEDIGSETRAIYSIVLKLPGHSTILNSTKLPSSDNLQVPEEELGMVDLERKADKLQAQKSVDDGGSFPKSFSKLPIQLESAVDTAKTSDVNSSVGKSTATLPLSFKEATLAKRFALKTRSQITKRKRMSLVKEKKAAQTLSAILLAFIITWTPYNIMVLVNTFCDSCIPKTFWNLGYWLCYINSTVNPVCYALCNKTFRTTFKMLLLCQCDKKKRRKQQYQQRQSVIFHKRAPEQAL

| pKi [1] | pKi [2] | pKi [3] | pKi [4] | pKi [5] | other results | SMILES |
| --- | --- | --- | --- | --- | --- | --- |
| 7.82 | 7.16 | 8.35 | 7.73 | 7.07 | – | C[N+]1=C(/C=C/C=C/C=C2/N(CCCCCC(=O)NCCN3CCN(CCCCC4CCN(CC(=O)N5c6ccccc6NC(=O)c6ccccc65)CC4)CC3)c3ccccc3C2(C)C)C(C)(C)c2ccccc21 |
| 7.86 | 6.41 | 8.52 | 8.02 | 6.83 | – | Cc1cc(/C=C/C=C/c2ccc(N(C)C)cc2)cc(C)[n+]1CCN1CCN(CCCCC2CCN(CC(=O)N3c4ccccc4NC(=O)c4ccccc43)CC2)CC1 |
| – | – | 8.85 | – | – | – | CC1(C)C(/C=C/C=C/C=C2/N(CCCCCC(=O)NCc3cc(C(=O)NCCNC(=O)CCc4cn(CCCCC5CCN(CC(=O)N6c7ccccc7NC(=O)c7ccccc76)CC5)cn4)cc(C(=O)NCCNC(=O)CCc4cn(CCCCC5CCN(CC(=O)N6c7ccccc7NC(=O)c7ccccc76)CC5)cn4)c3)c3ccccc3C2(C)C)=[N+](CCCCS(=O)(=O)[O-])c2ccccc21 |
| 8.64 | 7.51 | 9.59 | 8.59 | 7.66 | Retention_time [6]: 18 min; pKd [7]: 9.19; Activity [8]: 10% | CC1(C)C(/C=C/C=C/C=C2/N(CCCCCC(=O)NCc3cc(C(=O)NCCN4CCC(N5CCC(n6c(=O)[nH]c7ccccc76)CC5)CC4)cc(C(=O)NCCN4CCN(CCCCC5CCN(CC(=O)N6c7ccccc7NC(=O)c7ccccc76)CC5)CC4)c3)c3ccc(S(=O)(=O)[O-])cc3C2(C)C)=[N+](CCCCS(=O)(=O)O)c2ccccc21.O=C(O)C(F)(F)F.O=C(O)C(F)(F)F.O=C(O)C(F)(F)F.O=C(O)C(F)(F)F |
| 6.46 | 6.06 | 6.85 | 6.70 | 6.06 | – | CC1(C)C(/C=C/C=C/C=C2/N(CCCCCC(=O)NCCCCC3CCN(CC(=O)N4c5ccccc5NC(=O)c5ccccc54)CC3)c3ccccc3C2(C)C)=[N+](CCCCS(=O)(=O)[O-])c2ccccc21 |
| – | – | 9.57 | – | – | – | NCc1cc(C(=O)NCCNC(=O)CCc2cn(CCCCC3CCN(CC(=O)N4c5ccccc5NC(=O)c5ccccc54)CC3)cn2)cc(C(=O)NCCNC(=O)CCc2cn(CCCCC3CCN(CC(=O)N4c5ccccc5NC(=O)c5ccccc54)CC3)cn2)c1 |
| – | – | 7.97 | – | – | – | NCCCCC1CCN(CC(=O)N2c3ccccc3NC(=O)c3ccccc32)CC1 |
| 8.00 | 6.85 | 8.87 | 8.40 | 7.17 | pKd ([9]; read-out: Kd): 7.97; Kd ([9]; read-out: pKd (converted)): 8.71 nM; pIC50 [10]: 7.22; pIC50 [11]: 7.31; Activity [12]: inactive; pKd [7]: 8.70; Kd ([7]; read-out: pKd (converted)): 2.57 nM; Activity [8]: 10%; pIC50 [13]: 7.04 | CC1(C)C(/C=C/C=C/C=C2/N(CCCCCC(=O)NCCN3CCN(CCCCC4CCN(CC(=O)N5c6ccccc6NC(=O)c6ccccc65)CC4)CC3)c3ccccc3C2(C)C)=[N+](CCCCS(=O)(=O)[O-])c2ccccc21 |
| 8.23 | 6.63 | 9.74 | 9.35 | 6.84 | – | NCCN1CCN(CCCCC2CCN(CC(=O)N3c4ccccc4NC(=O)c4ccccc43)CC2)CC1 |
| 7.51 | 6.70 | 7.77 | 7.79 | 7.07 | – | Cc1cc(/C=C/C=C/c2ccc(N(C)C)cc2)cc(C)[n+]1CCCCC1CCN(CC(=O)N2c3ccccc3NC(=O)c3ccccc32)CC1 |
| – | – | 9.03 | – | – | – | CC1(C)C(/C=C/C=C/C=C2/N(CCCCCC(=O)NCCNC(=O)CCc3cn(CCCCC4CCN(CC(=O)N5c6ccccc6NC(=O)c6ccccc65)CC4)cn3)c3ccccc3C2(C)C)=[N+](CCCCS(=O)(=O)[O-])c2ccccc21 |
| – | – | 9.23 | – | – | – | NCCNC(=O)CCc1cn(CCCCC2CCN(CC(=O)N3c4ccccc4NC(=O)c4ccccc43)CC2)cn1 |
| 6.92 | 6.54 | 7.27 | 7.17 | 6.20 | – | C[N+]1=C(/C=C/C=C/C=C2/N(CCCCCC(=O)NCCCCC3CCN(CC(=O)N4c5ccccc5NC(=O)c5ccccc54)CC3)c3ccccc3C2(C)C)C(C)(C)c2ccccc21 |
